In ChEMBL document CHEMBL1147747, “HIV integrase inhibitors with nucleobase scaffolds: discovery of a highly potent anti-HIV agent” (J Med Chem, 2006):
Activity calls are given as the source filed them. No cut-off for these calls is given here.

Experiments:
[1] = biological target: T1, Human immunodeficiency virus type 1 integrase (Human immunodeficiency virus 1, UniProt Q7ZJM1); test: Inhibition of 3' processing step of wt HIV1 integrase
[2] = biological target: T1, Human immunodeficiency virus type 1 integrase; test: Inhibition of strand transfer step of wt HIV1 integrase
PBMC [3] = test: Antiviral activity against HIV1 TEKI replication in PBMC at 1 uM; type: functional, cell-based; details: Homo sapiens
How it was run: (§1)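 PBMC cell-based microtiter anti-HIV assay against clinical isolate HIV-1 TEKI (NSI phenotype) or HIV-1 NL4-3 (SI phenotype). Test materials were run in triplicate as serial ½log10 dilutions, six to nine concentrations, from a stated high concentration (200 μM or 1 μM). IC50 and IC90 were determined, with cell viability measured in parallel. AZT was the MOI-sensitive positive control.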

[4] = Therapeutic index (TI=CC50/IC50) in HIV1 TEKI at 1 uM; type: cell-based; details: PBMC infected with HIV-1 TEKI; read-out: Ratio CC50/IC50
How it was run: (§2)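 Therapeutic index was calculated as CC50/IC50 from the PBMC assay, using HIV-1 NL4-3 or HIV-1 TEKI. Cell viability gave CC50, and antiviral readout gave IC50. Triplicate serial ½log10 dilutions were used, with a high test concentration of 200 μM or 1 μM.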

PBMC [5] = test: Antiviral activity against HIV1 NL4-3 replication in PBMC at 1 uM; type: functional, cell-based; details: Homo sapiens, NL4-3, PBMC; how it was run: as §1
[6] = Therapeutic index (TI=CC50/IC50) in HIV1 NL4-3 at uM; type: cell-based; details: PBMC infected with HIV-1 NL4-3; read-out: Ratio CC50/IC50; how it was run: as §2
HeLa [7] = test: Anti HIV activity against HIV1 NL4-3 in HeLa-CD4-LTR-beta-gal cells in MAGI-X4 assay; type: functional, cell-based
How it was run: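 MAGI-X4 assay in HeLa-CD4-LTR-β-gal cells infected with HIV-1 NL4-3. Detects blocks in replication up to and including Tat transactivation of the LTR. Triplicate determinations over serial ½log10 dilutions (six to nine concentrations). AZT served as positive control.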

HeLa [8] = test: Cytotoxicity against HeLa-CD4-LTR-beta-gal cells at 200 uM; type: functional, cell-based; details: Homo sapiens
How it was run: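 Cytotoxicity was measured in HeLa-CD4-LTR-β-gal cells within the MAGI-X4 assay. Up to 200 μM was tested, in triplicate, as serial ½log10 dilutions.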

PBMC [9] = test: Antiviral activity against HIV1 TEKI replication in PBMC at 200 uM; type: functional, cell-based; details: Homo sapiens; how it was run: as §1
in vitro [10] = details: PBMC infected with HIV-1 TEKI
in vitro [11] = details: PBMC infected with HIV-1 NL4-3
PBMC [12] = test: Antiviral activity against HIV1 NL4-3 replication in PBMC at 200 uM; type: functional, cell-based; details: Homo sapiens, NL4-3, PBMC; how it was run: as §1

T1 sequence (Q7ZJM1 whole entry): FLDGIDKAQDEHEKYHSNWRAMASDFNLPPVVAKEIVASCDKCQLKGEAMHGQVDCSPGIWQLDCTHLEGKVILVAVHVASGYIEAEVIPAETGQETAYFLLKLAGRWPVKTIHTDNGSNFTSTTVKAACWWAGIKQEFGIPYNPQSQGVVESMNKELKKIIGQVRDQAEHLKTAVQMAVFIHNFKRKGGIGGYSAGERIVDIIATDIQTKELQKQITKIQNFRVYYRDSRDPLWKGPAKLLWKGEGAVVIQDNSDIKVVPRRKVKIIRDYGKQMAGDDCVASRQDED

Compound: O=C(O)C(=O)/C=C(\O)c1cn(Cc2ccccc2F)c(=O)n(Cc2ccccc2F)c1=O
- IC50 [1]: 4100 nM
- IC50 [2]: < 600 nM

Compound: Cc1cn([C@H]2C[C@H](N=[N+]=[N-])[C@@H](CO)O2)c(=O)[nH]c1=O [ZIDOVUDINE]
- CC50 (PBMC [3]): > 1000 nM
- IC50 (PBMC [3]): 0.14 nM
- selectivity ratio [4]: > 7140
- CC50 (PBMC [5]): > 1000 nM
- IC50 (PBMC [5]): 0.18 nM
- selectivity ratio [6]: > 5560
- Activity (HeLa [7]): Active

Compound: O=C(O)C(=O)/C=C(\O)c1cn(Cc2ccc(F)cc2)c(=O)n(Cc2ccc(F)cc2)c1=O
- IC50 [1]: 3900 nM
- IC50 [2]: < 700 nM

Compound: O=C(O)C(=O)/C=C(\O)c1cn(Cc2ccccc2)c(=O)n(Cc2ccccc2)c1=O
- Activity (HeLa [8]): inactive
- IC50 [1]: 3700 nM
- IC50 [2]: 200 nM
- CC50 (PBMC [9]): > 200000 nM
- CC90 (PBMC [9]): > 200000 nM
- IC50 (PBMC [9]): 50 nM
- IC90 (PBMC [9]): 3910 nM
- selectivity ratio at 200 µM (in vitro [10]): > 4000
- selectivity ratio at 200 µM (in vitro [11]): > 10000
- CC50 (PBMC [12]): > 200000 nM
- CC90 (PBMC [12]): > 200000 nM
- IC50 (PBMC [12]): < 20 nM
- IC90 (PBMC [12]): 1540 nM
- Activity (HeLa [7]): Active

Compound: CC(C)(C)NC(=O)[C@@H]1C[C@@H]2CCCC[C@@H]2CN1C[C@@H](O)[C@H](Cc1ccccc1)NC(=O)[C@H](CC(N)=O)NC(=O)c1ccc2ccccc2n1
- Activity (HeLa [7]): inactive

Compound: O=C(O)C(=O)/C=C(\O)c1cn(Cc2ccccc2)c(=O)[nH]c1=O
- IC50 [1]: 10000 nM
- IC50 [2]: 500 nM
